# Reference: ChEMBL document CHEMBL1132279, “Axially chiral 1,7-naphthyridine-6-carboxamide derivatives as orally active tachykinin NK(1) receptor antagonists: synthesis, antagonistic activity, and effects on bladder functions” (J Med Chem, 1999)
# Values joined by “and” are separate entries in the source; they are usually repeats but may differ in a detail not shown here. Equal entries are not always repeated.
# What was measured:
# Cavia porcellus [1] = test: Shut down time of distension induced rhythmic bladder contractions in urethane anesthetized guinea pigs after a intravenous dose of 0.3 mg/kg of the compound; type: functional
# Summary of the method: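 Urethane-anesthetized guinea pigs; saline (39 °C) infused stepwise (0.2 mL) into the bladder via a dome needle until rhythmic isovolumetric contractions appeared. Compound in DMSO (0.05 mL/100 g) given iv at 0.3 mg/kg. Shutdown time (interval between contractions, 30 min cutoff) reported as mean ± SE, compared with the vehicle group mean by Dunnett's test.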
# Cavia porcellus [2] = test: In vivo inhibition of capsaicin-induced plasma extravasation in the trachea of guinea pigs after peroral administration; type: functional; details: po, read-out: ID50 (the source's name)
# Summary of the method: (§1)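 Male Hartley guinea pigs (n = 5–8) under pentobarbital 35 mg/kg ip. Compound given iv 5 min, or orally 60 min, before iv capsaicin (150 µg/kg) plus Evans blue (20 mg/kg) in ethanol-saline 3:7. After 10 min, animals were perfused with saline and the trachea weighed.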
# Cavia porcellus [3] = test: Effective dose that increased the bladder volume threshold of urethane anesthetized guinea pigs by 30%; type: functional
# Summary of the method: (§2)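 Urethane-anesthetized guinea pigs; bladder volume threshold read before dosing (mean of last two stable trials as control) and again 10 min after iv injection. Compound in 80% DMSO, 0.1 mL/100 g body weight. Effect given as % rise in volume threshold over predrug value; ED30 is the dose raising threshold by 30%, with 6–12 animals per dose and 95% confidence limits.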
# Cavia porcellus [4] = test: In vivo inhibition of capsaicin-induced plasma extravasation in the trachea of guinea pigs after intravenous administration; type: functional; summary of the method: as §1
# Cavia porcellus [5] = test: Inhibition of capsaicin-induced plasma extravasation in guinea pig trachea by peroral administration; type: functional; details: po, read-out: ID50 (the source's name); summary of the method: as §1
# Substance-P receptor = Substance-P receptor (Homo sapiens, UniProt P25103); test: Tachykinin receptor 1 antagonistic activity as ability to inhibit [125I]BH-SP binding in human IM-9 cells (lymphoblast cells); type: cell-based
# Cavia porcellus [6] = test: Increased bladder volume threshold in urethane anesthetized guinea pigs by 30%; type: functional; summary of the method: as §2
# Sequence of Substance-P receptor (P25103 whole entry): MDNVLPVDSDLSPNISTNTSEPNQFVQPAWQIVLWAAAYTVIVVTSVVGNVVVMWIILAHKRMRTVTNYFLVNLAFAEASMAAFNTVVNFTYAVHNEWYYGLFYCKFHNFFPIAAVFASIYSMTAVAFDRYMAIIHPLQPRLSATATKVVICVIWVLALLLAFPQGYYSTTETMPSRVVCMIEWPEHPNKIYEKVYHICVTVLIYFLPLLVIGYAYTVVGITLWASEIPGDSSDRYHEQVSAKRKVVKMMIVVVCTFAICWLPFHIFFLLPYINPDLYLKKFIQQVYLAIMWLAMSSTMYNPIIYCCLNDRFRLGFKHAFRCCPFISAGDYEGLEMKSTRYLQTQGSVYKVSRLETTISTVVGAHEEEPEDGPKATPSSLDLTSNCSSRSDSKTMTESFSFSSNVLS
IC50 (Substance-P receptor) [nM],SMILES,Shutdown time (Cavia porcellus [1]) [min],ED50 (Cavia porcellus [2]) [mg/kg],ED30 (Cavia porcellus [3]) [mg/kg],further results
,Cc1ccc(-c2c3n(c(=O)c4ncccc24)C[C@@H](C)CN(Cc2cc(C(F)(F)F)cc(C(F)(F)F)c2)C3=O)cc1,17.9,0.033,0.16,
,"Cc1ccc(-c2c3n(c(=O)c4ncccc24)CC[C@@H](C)CN(Cc2cc(C(F)(F)F)cc(C(F)(F)F)c2)C3=O)cc1 (stereo in doubt; (aR,9R)-8b)",21.8,0.033,0.051,ID50 (Cavia porcellus [4]): 0.0043 mg/kg
0.85,Cc1ccc(-c2c3n(c(=O)c4ncccc24)CCCN(Cc2cc(C(F)(F)F)cc(C(F)(F)F)c2)C3=O)cc1,10.1,,0.37,ED50 (Cavia porcellus [5]): 0.073 mg/kg
2.3,Cc1ccc(-c2c3n(c(=O)c4ncccc24)CCN(Cc2cc(C(F)(F)F)cc(C(F)(F)F)c2)C3=O)cc1,,,,
,"Cc1ccc(-c2c3n(c(=O)c4ncccc24)CCCCN(Cc2cc(C(F)(F)F)cc(C(F)(F)F)c2)C3=O)cc1 [7-(3,5-BIS-TRIFLUOROMETHYL-BENZYL)-5-P-TOLYL-8,9,10,11-TETRAHYDRO-7H-1,7,11A-TRIAZA-CYCLOOCTA[B]NAPHTHALENE-6,12-DIONE (ATROPISOMERIC MIX)]",,0.019,0.066,Shutdown time (Cavia porcellus [1]; 0.3 mg/kg): 7.4 min and 19.2 min and 15.7 min
,"Cc1ccc(-c2c3n(c(=O)c4ncccc24)CC[C@H](C)CN(Cc2cc(C(F)(F)F)cc(C(F)(F)F)c2)C3=O)cc1 (stereo in doubt; (aS,9S)-8b) [7-(3,5-BIS-TRIFLUOROMETHYL-BENZYL)-9-METHYL-5-P-TOLYL-8,9,10,11-TETRAHYDRO-7H-1,7,11A-TRIAZA-CYCLOOCTA[B]NAPHTHALENE-6,12-DIONE (ATROPISOMERIC MIX)]",6.7,,,"ED50 (Cavia porcellus [4]; Cavia porcellus, Plasma, iv, read-out: ID50 (the source's name)): > 0.3 mg/kg"
9.5,Cc1ccc(-c2c3n(c(=O)c4ncccc24)C[C@H](C)CN(Cc2cc(C(F)(F)F)cc(C(F)(F)F)c2)C3=O)cc1,5.9,,,
1.8,Cc1ccc(-c2c3n(c(=O)c4ncccc24)CCCCCN(Cc2cc(C(F)(F)F)cc(C(F)(F)F)c2)C3=O)cc1,17.1,0.04,0.086,
,"Cc1ccc(-c2c3n(c(=O)c4ncccc24)CC[C@@H](C)CN(Cc2cc(C(F)(F)F)cc(C(F)(F)F)c2)C3=O)cc1 (stereo in doubt; (aS,9R)-8b)",,,,ID50 (Cavia porcellus [4]): 0.026 mg/kg
,"Cc1ccc(-c2c(C(=O)N(C)Cc3cc(C(F)(F)F)cc(C(F)(F)F)c3)n(C)c(=O)c3ncccc23)cc1 [7-METHYL-8-OXO-5-P-TOLYL-7,8-DIHYDRO-[1,7]NAPHTHYRIDINE-6-CARBOXYLIC ACID (3,5-BIS-TRIFLUOROMETHYL-BENZYL)-METHYL-AMIDE (STRUCTURAL MIX)]",,0.11,,Shutdown time (Cavia porcellus [1]; 0.3 mg/kg): 12.9 min [middle of 4 runs]; ED30 (Cavia porcellus [6]): 0.1 mg/kg
